Assay [1] concerns the target T1, Peroxisome proliferator-activated receptor gamma (Homo sapiens) (UniProt P37231).
T1 sequence (whole entry): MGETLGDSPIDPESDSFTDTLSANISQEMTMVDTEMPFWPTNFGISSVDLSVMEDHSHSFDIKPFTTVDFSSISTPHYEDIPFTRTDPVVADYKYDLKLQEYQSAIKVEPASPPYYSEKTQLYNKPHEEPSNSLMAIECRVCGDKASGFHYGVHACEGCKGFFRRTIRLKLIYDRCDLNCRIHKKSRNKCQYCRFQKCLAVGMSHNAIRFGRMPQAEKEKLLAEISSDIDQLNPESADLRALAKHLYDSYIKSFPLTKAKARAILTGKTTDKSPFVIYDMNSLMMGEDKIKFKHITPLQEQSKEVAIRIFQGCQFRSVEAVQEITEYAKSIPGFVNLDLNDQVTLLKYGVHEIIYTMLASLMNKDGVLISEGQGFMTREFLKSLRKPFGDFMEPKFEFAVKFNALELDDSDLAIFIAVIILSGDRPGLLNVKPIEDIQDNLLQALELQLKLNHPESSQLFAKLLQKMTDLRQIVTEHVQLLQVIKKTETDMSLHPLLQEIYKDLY
Nature of the assay: Agonist activity at recombinant PPARgamma LBD expressed in HEK293T cells co-expressing GAL4 DBD at 20 uM by transactivation assay. Type of assay: functional, cell-based. The settings on record: HEK-293T. The method, boiled down: (§1)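 One-hybrid assay in HEK293T cells cotransfected with a Gal4 DBD–NR-LBD fusion (RXRα, LXRα, GR, PR, PPARδ or PPARγ) plus UAS-TK-Luc reporter. Compound was 20 μM, given alone or with agonist: 9cRA 0.1 μM (RXRα), TO901317 0.5 μM (LXRα), dexamethasone 50 nM (GR), progesterone 100 nM (PR), GW1516 10 μM (PPARδ), rosiglitazone 10 μM (PPARγ). Luciferase read-out; three independent experiments.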

The subject of assay [2] is Mus musculus. Nature of the assay: Reduction of serum triglyceride level in cholesterol-fed C57BL/6 mouse administered orally after 10 days. The class given is functional, organism-based. The procedure, abridged: (§2)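 Male C57BL/6 mice, 8–12 weeks old, were randomized into five groups of nine. Control mice had ground chow; the other groups had chow with 2% cholesterol. Compound (50 or 100 mg/kg) or reference (100 mg/kg) was suspended in 0.5% CMC-Na and given by oral gavage; control and vehicle mice got 0.5% CMC-Na. Serum and hepatic triglyceride and total cholesterol were measured.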

The target of assay [3] is T2, Retinoic acid receptor RXR-alpha (Homo sapiens) (UniProt P19793).
T2 sequence (whole entry): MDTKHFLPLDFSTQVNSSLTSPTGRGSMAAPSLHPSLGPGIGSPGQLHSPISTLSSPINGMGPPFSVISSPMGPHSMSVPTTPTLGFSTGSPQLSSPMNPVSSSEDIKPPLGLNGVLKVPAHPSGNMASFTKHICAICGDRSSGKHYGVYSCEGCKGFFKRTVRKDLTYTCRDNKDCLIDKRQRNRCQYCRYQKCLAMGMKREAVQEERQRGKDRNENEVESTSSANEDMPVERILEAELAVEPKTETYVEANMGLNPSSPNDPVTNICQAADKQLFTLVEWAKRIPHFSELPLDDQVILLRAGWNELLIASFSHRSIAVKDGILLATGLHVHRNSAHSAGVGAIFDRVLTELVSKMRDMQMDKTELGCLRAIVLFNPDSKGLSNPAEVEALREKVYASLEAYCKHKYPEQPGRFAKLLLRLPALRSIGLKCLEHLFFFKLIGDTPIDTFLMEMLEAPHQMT
Nature of the assay: Antagonist activity at recombinant RXRalpha LBD expressed in HEK293T cells co-expressing GAL4 DBD assessed as inhibition of 9cRA-induced transactivation at 20 uM by luciferase reporter gene assay. Type of assay: functional, cell-based. The note with it: HEK-293T. The procedure, abridged:
as §1

Assay [4] has as its system Mus musculus. Nature of the assay: Reduction of hepatic cholesterol level in cholesterol-fed C57BL/6 mouse administered orally after 10 days. The class given is functional, organism-based. The procedure, abridged:
as §2

Assay [5] has as its target T3, Bile acid receptor (Homo sapiens) (UniProt Q96RI1).
T3 sequence (whole entry): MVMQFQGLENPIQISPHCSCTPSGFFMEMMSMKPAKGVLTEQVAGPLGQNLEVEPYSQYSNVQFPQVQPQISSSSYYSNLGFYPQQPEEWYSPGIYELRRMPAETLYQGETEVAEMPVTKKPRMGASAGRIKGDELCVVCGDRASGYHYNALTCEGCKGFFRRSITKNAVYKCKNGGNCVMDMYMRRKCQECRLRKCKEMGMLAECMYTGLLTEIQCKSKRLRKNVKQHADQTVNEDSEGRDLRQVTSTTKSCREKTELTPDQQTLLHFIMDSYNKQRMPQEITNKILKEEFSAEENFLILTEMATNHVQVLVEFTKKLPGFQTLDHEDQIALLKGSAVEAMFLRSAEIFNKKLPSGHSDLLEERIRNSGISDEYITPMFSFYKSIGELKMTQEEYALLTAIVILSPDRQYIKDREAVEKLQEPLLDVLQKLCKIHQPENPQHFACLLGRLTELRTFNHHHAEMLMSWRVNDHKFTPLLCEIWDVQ
Briefly: Antagonist activity at human FXR in human HepG2 cells assessed as inhibition of CDCA induced decrease of Cyp7A1 gene expression at 5 to 40 uM after 24 hrs by RT-PCR analysis. Type of assay: functional, cell-based. The method, boiled down: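 HepG2 cells in 6-well plates were treated with varied concentrations of compound, with or without 100 μM CDCA, for 24 h. Total RNA was taken with TRIzol and cDNA made by reverse transcription. Cyp7A1, SHP, BSEP and SREBP1c mRNA were measured by quantitative RT-PCR and normalized to β-actin. Three independent experiments.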

Assay [6] concerns the target T3, Bile acid receptor (Homo sapiens). Briefly: Antagonist activity at human FXR in human HepG2 cells assessed as reduction in cholesterol level after 24 hrs. Type of assay: functional, cell-based. The method, boiled down: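 HepG2 cells were serum-starved overnight in FBS-free DMEM, then given DMSO or compound for 24 h in serum-free DMEM. Cells were lysed in RIPA buffer, sonicated on ice and centrifuged at 12000 rpm, 4 °C. Triglyceride and total cholesterol in the cleared lysate were measured by kits, with total protein by BCA. At least three experiments.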

The test system of a further assay is HEK-293T. Briefly: (§3) Antagonist activity at FXRalpha/RXRalpha expressed in HEK293T cells co-expressing GAL4 DBD assessed as inhibition of CDCA-induced transactivation after 18 hrs by luciferase reporter gene assay. The settings on record: Homo sapiens. The class given is functional, cell-based. The procedure, abridged: (§4)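 FXR transactivation in HEK293T cells transiently transfected with pcDNA3.1-FXRα, pcDNA3.1-RXRα, pGL3-FXRE-Luc and pRL-SV40 Renilla vector. Medium was replaced 6 h after transfection with medium holding compound at varied concentrations, with or without 20 μM CDCA, for 18 h. Read-out was dual-luciferase. Three independent experiments.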

Assay [7] in a line: as §3. Type of assay: functional, cell-based. The settings on record: Homo sapiens, HEK-293T. The procedure, abridged: as §4

Active and inactive are the calls of the source. The calls are words filed in the database; no cut-off is given here. Where only a bound is given, the exact number is not on record here.

A word on the IC50: it is the concentration that inhibits the measured activity by half.

For `COc1cc(/C=C2\C(=O)N(c3cccc([N+](=O)[O-])c3)N=C2c2ccccc2)ccc1O`, the Activity in assay [1] was less than 15.2%; in the assay on Mus musculus [2] it was “Dose-dependent effect”; with Mus musculus [4], “Dose-dependent effect”. Moreover, the inhibition entry in assay [3] is “inactive”. Also, the inhibition result in assay [5] was “Active”. Moreover, the inhibition result (in assay [6]; in the assay with HEK-293T) was “Dose-dependent effect” in each case. For the same compound, in assay [7], the IC50 was 25.6 µM.

Source of the values: ChEMBL document CHEMBL2169822, “Discovery and optimization of 1,3,4-trisubstituted-pyrazolone derivatives as novel, potent, and nonsteroidal farnesoid X receptor (FXR) selective antagonists” (J Med Chem, 2012).
